Experimental data published in article PMC3310199 (Journal of Medicinal Chemistry, 2012).
“Also recorded” adds a separate entry of the source. Where a SMILES comes first, the peptide text is derived from it. The star is where a group is joined. Cbz = O=C(OCc1ccccc1)*; CHN2 = [N-]=[N+]=C*

Experiments:
IdeS [1] = target: T1, IdeS (Streptococcus pyogenes, UniProt Q9F1R7); conditions: cited from earlier work
T1 sequence (Q9F1R7 30-339): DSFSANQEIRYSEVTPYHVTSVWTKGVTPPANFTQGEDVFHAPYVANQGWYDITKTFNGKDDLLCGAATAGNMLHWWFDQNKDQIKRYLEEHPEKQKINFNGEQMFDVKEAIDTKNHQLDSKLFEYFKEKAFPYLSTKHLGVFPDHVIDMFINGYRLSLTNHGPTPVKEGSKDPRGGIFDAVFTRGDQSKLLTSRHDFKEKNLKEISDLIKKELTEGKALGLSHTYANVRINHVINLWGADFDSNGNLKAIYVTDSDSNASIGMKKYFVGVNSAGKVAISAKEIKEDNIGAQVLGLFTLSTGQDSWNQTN

[2] = target: T2, streptococcal cysteine protease SpeB (Streptococcus pyogenes serotype M1, UniProt P0C0J1); assay: SpeB activity assay; type: biochemical, S. pyogenes; conditions: SpeB 0.28 μM, 4.8 × 10^3 molar excess of peptide/analogue
T2 sequence (P0C0J1 146-398): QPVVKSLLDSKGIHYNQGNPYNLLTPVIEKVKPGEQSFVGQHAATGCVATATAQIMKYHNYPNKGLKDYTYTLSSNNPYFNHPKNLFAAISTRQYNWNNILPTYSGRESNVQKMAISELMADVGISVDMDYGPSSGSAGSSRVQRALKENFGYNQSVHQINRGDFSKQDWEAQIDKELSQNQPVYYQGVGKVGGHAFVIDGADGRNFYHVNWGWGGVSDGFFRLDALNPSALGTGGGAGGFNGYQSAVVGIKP
In short: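 SpeB was purified from S. pyogenes strain 5448 culture medium by ammonium sulfate precipitation and ion exchange. It was activated with 2 mM DTT for 30 min at 37 °C, and active amount was set by E-64 active-site titration. Enzyme was preincubated 15 min at RT with test compound (stock 30 mM in 50% DMSO/phosphate pH 7.4). BPFA was then added (1 mM solution, 0.1 M phosphate pH 6) and OD405 change recorded. Triplicates.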

papain [3] = target: T3, papain (Carica papaya, UniProt P00784); assay: Papain activity assay; type: biochemical; conditions: papain 0.9 μM, 4.8 × 10^3 molar excess of peptide/analogue
T3 sequence (P00784 134-345): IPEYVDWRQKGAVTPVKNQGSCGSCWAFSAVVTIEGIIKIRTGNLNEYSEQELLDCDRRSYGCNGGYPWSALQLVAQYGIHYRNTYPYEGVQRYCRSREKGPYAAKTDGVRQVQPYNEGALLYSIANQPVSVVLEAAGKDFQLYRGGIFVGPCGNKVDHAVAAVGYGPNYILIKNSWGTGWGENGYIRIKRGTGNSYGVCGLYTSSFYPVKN
In short: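 Papain was taken up in pH 6.2 phosphate buffer with EDTA and DTT. It was preincubated 10 min at RT with test compound (stock 30 mM in 50% DMSO/phosphate pH 6.2). Substrate (stock 100 mM in DMSO) was added, then 2 h at 37 °C. Reactions were stopped with glacial acetic acid and cleavage read as Abs405. Duplicates were run on two separate occasions.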

papain [4] = target: T3, papain; assay: Determination of inhibition constants; type: biochemical; conditions: 5 μM papain, Nα-benzoyl-DL-arginine 4-nitroanilide 0.25-6 mM
In short: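 Initial velocities were measured with or without inhibitor at Nα-benzoyl-DL-arginine 4-nitroanilide 6, 3, 1, 0.5 or 0.25 mM and 5 μM papain. Ki was derived by nonlinear regression fitted to a competitive inhibition model.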

IdeS [5] = target: T1, IdeS; type: biochemical; conditions: for inhibitory activity toward IdeS (Figure 4): IdeS 0.8 μM, 4.8 × 10^3 molar excess of peptide/analogue, IgG1 substrate
In short: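 Recombinant His-Trx-IdeS was expressed in E. coli BL21, the tag removed with TEV protease, and purified by Ni2+-resin and size exclusion. Enzyme was preincubated with test compound (stock 30 mM in 50% DMSO/phosphate pH 7.4) 15 min at RT. Human IgG1 was added, then 20 min at 37 °C, stopped with iodoacetamide. Protein A-CM5 SPR was read at 190 s post-injection against no-enzyme controls, converted to fraction active IdeS via a standard curve. Triplicates.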

| SMILES | inhibition of IdeS by known inhibitors (IdeS [1]) | inhibitory effect on SpeB activity (Figure 5A) [2] | inhibitory effect on papain activity (Figure 5B) (papain [3]) | inhibitory activity toward IdeS (Figure 4) (IdeS [5]) | further results |
| --- | --- | --- | --- | --- | --- |
| CC(C)C[C@H](NC(=O)C1OC1C(=O)O)C(=O)NCCCCN=C(N)N (stereo in doubt) [E64, 1-[N-[(3-trans-carboxyoxirane-2-carbonyl)-L-leucyl]amino]-4-guanidinobutane] | not inhibited |  |  |  |  |
| CC(C)C[C@H](N)C(=O)NCC(=O)N1CCC[C@@H](N2CCC[C@H]2C(N)=O)C1 [(R)-LGpipP] |  | inhibited SpeB activity | most active analogue |  |  |
| CC(C)C[C@H](N)C(=O)N1CCC[C@@H](NCC(N)=O)C1 [(R)-LpipG, (−)-2-[(1-L-Leucinyl-(R)-piperidin-3-yl)amino]acetamide] |  | do not inhibit SpeB | hardly affecting papain | most potent inhibitors; also recorded: potent inhibitors of IdeS | effect on initial velocities of papain activity (papain [4]): remained unchanged |
| NC(=O)[C@@H]1CCCN1C(=O)CN[C@@H]1CCCNC1 [(R)-pipGP] |  | no inhibitory activity | even more active toward papain | most potent inhibitors; also recorded: most active inhibitors of IdeS |  |
| CC(C)C[C@H](N)C(=O)NCC(=O)N1CCC[C@H](N2CCC[C@H]2C(N)=O)C1 [(S)-LGpipP] |  | inhibited SpeB activity |  |  |  |
| CCN(CC(N)=O)[C@H]1CCCN(C(=O)[C@H](CC(C)C)NC(=O)[C@@H](N)CC(C)C)C1 [(S)-LLpipEtG] |  | clearly improved degree of inhibition |  |  |  |
| CC(C)C[C@H](N)C(=O)N1CCC[C@H](NCC(=O)N2CCC[C@H]2C(N)=O)C1 [(S)-LpipGP] |  | no inhibitory activity | even more active toward papain | most potent inhibitors; also recorded: most active inhibitors of IdeS |  |
| NC(=O)CN[C@H]1CCCNC1 [(S)-pipG, (+)-2-((S)-Piperidin-3-ylamino)acetamide] |  | do not inhibit SpeB | hardly affecting papain | most potent inhibitors; also recorded: potent inhibitors of IdeS | effect on initial velocities of papain activity (papain [4]): remained unchanged; ligand efficiency (LE) for IdeS inhibition (IdeS [5]; binding energy per atom considered): most favorable peptide analogue in the series |
| NC(=O)[C@@H]1CCCN1C(=O)CN[C@H]1CCCNC1 [(S)-pipGP] |  |  |  | most potent inhibitors |  |
| Cc1ccc(S(=O)(=O)N[C@@H](CCCCN)C(=O)CCl)cc1 [TLCK, tosyl lysyl chloromethyl ketone] | reported to inhibit IdeS |  |  |  |  |
| Cc1ccc(S(=O)(=O)N[C@@H](Cc2ccccc2)C(=O)CCl)cc1 [TPCK, tosyl phenylalanyl chloromethyl ketone] | reported to inhibit IdeS |  |  |  |  |
| CC(C)CC(NC(=O)OCc1ccccc1)C(=O)NC(C(=O)NCC(=O)C=[N+]=[N-])C(C)C (stereo not drawn) [Z-LVG CHN2, N-benzyloxycarbonyl-leucyl-valyl-glycine diazomethylketone] (Cbz-Leu-Val-Gly-CHN2; configuration not given here) | reported to inhibit IdeS |  |  |  |  |
